CHO parental Ca: ATP-evoked calcium signal inhibitors, parental CHO, primary screen, counter-screen for OX1R antagonist project, cell-based, fluorescence, Fluo-8 calcium dye; parental CHO-K1, ATP-induced calcium, Fluo-8 fluorescence; inhibition, % at 5.6 µM; actives 0.63% (n = 330,000); AID 463079, 2010;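 active = inhibition above that plate's mean sample inhibition plus 3 SD, cut at about 26% in these data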;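 note: 0% = ATP-challenged DMSO wells and 100% = DMSO wells without ATP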
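Material – parental CHO cells · Reagent – ATP stimulus · Compound – single nominal dose of 5.6 µM per compound · Detection – Fluo-8 fluorescence · Read-out basis – percent inhibition of calcium signal · Controls – ATP-challenged DMSO wells low, unchallenged DMSO wells high · Repeats – no replicates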
TAAR1 antag: human TAAR1 antagonists, primary screen, Fluo-8 calcium fluorescence, CHO RD-HGA16 cells. inhibition, % at 3 µM. antagonist. Trace amine-associated receptor 1 (Homo sapiens), Q96RJ0. actives 1.5% (n = 360,000);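 active = inhibition above a per-plate cutoff, the mean inhibition of test compounds on that plate plus 3 SD, cut at about 49% in these data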;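 note: 0% = DMSO plus EC80 beta-PEA response and 100% = DMSO alone without agonist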
Target sequence (Q96RJ0 whole entry, looked up): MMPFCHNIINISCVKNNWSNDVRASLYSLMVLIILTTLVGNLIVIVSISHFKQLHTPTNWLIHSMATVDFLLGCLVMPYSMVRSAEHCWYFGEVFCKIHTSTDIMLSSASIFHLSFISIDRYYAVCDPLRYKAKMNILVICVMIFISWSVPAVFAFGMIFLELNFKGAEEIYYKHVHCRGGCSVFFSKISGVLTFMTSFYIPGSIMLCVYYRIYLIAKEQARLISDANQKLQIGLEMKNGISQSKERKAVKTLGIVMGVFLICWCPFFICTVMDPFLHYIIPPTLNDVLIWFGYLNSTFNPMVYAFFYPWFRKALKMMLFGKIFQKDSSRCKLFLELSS
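System: RD-HGA16 CHO cells with stable hTAAR1 and Gα16 | Probe or stimulus: EC80 β-phenethylamine stimulus | Dosing: 3 µM, single point | Times: Dye loading 75 min at 37 °C, then 30 min room temperature | Measured by: Fluo-8 calcium-sensitive fluorescence | Read-out basis: % inhibition of agonist calcium response | Replicates: n of 1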
TAAR1 ag: human TAAR1 agonists, primary screen, Fluo-8 calcium fluorescence, CHO RD-HGA16 cells | vehicle wells 0%, saturating PEA agonist 100% | activation, % at 3 µM | actives 0.99% (n = 360,000) | AID 624467, 2012;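 active = activation above the mean activation of all test compounds in the run plus 3 SD, cut at about 38% in these data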
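System: CHO-derived RD-HGA16 cells with stable Gα16 and human TAAR1. Times: 17-24 h plating, Fluo-8 75 min 37 °C, 30 min RT. Measured by: calcium-sensitive Fluo-8 signal, excitation 470-495, emission 515-575 nm. Read-out basis: % activation relative to PEA EC100 response. Control set: DMSO and PEA EC100. Repeats: no replicates (n 1).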
GalR3 antag: GalR3 antagonists in HEK293 cells, primary screen, cell-based, fluorescence readout; HEK293 GalR3-CNG cAMP membrane potential fluorescence; galR3 body fused to GalR1 C-terminus; inhibition, % at 3 µM; Galanin receptor type 3 (Homo sapiens), O60755; actives 0.44% (n = 360,000);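 active = inhibition above the screen-wide average plus 3 SD, cut at about 13% in these data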;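 note: forskolin and galanin both at EC90 stimulate the cells; cAMP rise reported by CNG channel membrane potential dye signal; 0% = forskolin plus galanin with DMSO and 100% = forskolin alone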
OX1R antag-1: antagonists of human orexin 1 receptor (OX1R); OX1R-expressing cells, FRET antagonist read-out; inhibition, % at 6.6 µM; actives 1.8% (n = 330,000); in the data active = inhibition mostly above about 38%, no sharp cut-off; inactive = mostly below about 40%;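 note: 0% = agonist challenge alone and 100% = reference antagonist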
OX1R antag-2: OX1R (HCRTR1) antagonists, primary screen, fluorescence, CHO/OX1R cells, Fluo-8 calcium, orexin A; inhibition, % at 5 µM; AID 434989, 2010; actives 0.43% (n = 330,000); Orexin/Hypocretin receptor type 1 (Homo sapiens), O43613; Fluo-8 calcium fluorescence;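 active = inhibition above its plate's threshold, mean inhibition of all tested compounds on the plate plus 3 SD, cut at about 37% in these data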;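 note: 0% = orexin A challenge wells and 100% = SB-334867-A antagonist wells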
The depositor's hits bear a star; . = not tested or not shown. The list is not random: actives were taken first. Their share in the collection is about 4.3%.

SMILES | CHO parental Ca | TAAR1 antag | TAAR1 ag | GalR3 antag | OX1R antag-1 | OX1R antag-2
COc1ccc(CNC(=O)[C@H](C)NC(=O)[C@@H]2Cc3ccccc3CN2)cc1 | 6 | -25 | 1 | -5 | 8 | -15
O=C(Nc1nnc(-c2ccco2)o1)c1ccc([N+](=O)[O-])s1 | -7 | -10 | 0 | 1 | 66* | -7
Cc1ccc(S(=O)(=O)N2CCCc3nc(-c4ccc(Br)cc4)ccc32)cc1 | . | -24 | 0 | -7 | . | .
CCSc1nsc(NC(=O)Nc2cccc(OC)c2)n1 | 43* | 32 | 9 | -4 | 52* | 29
CCOC(=O)C1=C(COC(=O)CSc2ccc(Br)cc2)NC(=O)NC1C (stereo not drawn) | -18 | 2 | 4 | -2 | 18 | -18
Cc1nn(Cc2ccc(Cl)c(Cl)c2)c(C)c1NC(=O)c1cc(CC(C)C)on1 | 33* | 1 | -1 | 2 | 17 | -27
COc1ccc(-n2ncc(C(C)NS(=O)(=O)c3cc(C)sc3C)c2C)cc1 (stereo not drawn) | . | -1 | 0 | -4 | . | .
CCc1nc2ccc(C(=O)N3CCN(S(=O)(=O)CC)CC3)cn2c1N(C)Cc1cccs1 | . | -4 | 2 | -7 | . | .
COc1cc2[nH]c(=O)n(C3CCCCC3)c(=O)c2cc1OC | -10 | -26 | 7 | 5 | 32 | -10
COc1ccccc1/C=N/NC(=O)c1cccc(NC(=O)c2ccccc2Cl)c1 | -15 | 49* | 10 | -7 | 12 | -31
O=c1c(-c2ccccc2)nc2ccccc2n1C(CCc1ccccc1)c1nc2ccccc2[nH]1 (stereo not drawn) | . | -15 | 0 | -7 | . | .
N#CC(=Nc1cccc(F)c1)C1=C(O)c2ccccc2C1=O | . | -11 | 0 | -3 | . | .
Cc1ccc(S(=O)(=O)N2CCOCC2)cc1C(=O)NC(=S)N1CC(C)CC(C)C1 (stereo not drawn) | -19 | -2 | 39* | 1 | 17 | -29
O=[N+]([O-])c1ccc(Nc2ccccc2)c2nonc12 | 16 | 10 | 6 | -10 | 68* | 17
CCCc1cc(=O)oc2c3c(cc(OCC(=O)NCc4ccccn4)c12)OC(C)(C)CC3 | -16 | 49* | 2 | 16* | 13 | -17
Cc1cccc(NC(=O)c2ccc(N3CCCCC3)c([N+](=O)[O-])c2)n1 | -26 | 42 | 11 | -5 | 15 | -25
CS(=O)(=O)Nc1cccc(-c2ccc3nncn3c2)c1 | . | -12 | 1 | -4 | . | .
CCN(Cc1nc2cc(Cl)ccc2c(=O)[nH]1)C(=O)c1ccc(C)c(NC(=O)c2ccco2)c1 | -29 | -19 | 8 | 1 | 76* | 25
O=C(N/N=C/c1ccc([N+](=O)[O-])o1)c1ccc(O)cc1 | 4 | 2 | 0 | . | 74* | 1
O=C(c1ccco1)n1nc(-c2ccco2)nc1SCc1ccccc1 | 9 | 3 | 5 | -2 | 8 | -10
C[C@H](NC(=O)c1nc[nH]c1C(=O)N[C@@H](C)c1ccccc1)c1ccccc1 | -41 | 54* | 42* | -6 | 6 | -30
Cc1cccc(C(=O)NC(=S)NNC(=O)c2cccs2)c1 | -8 | 61* | 129* | -4 | 5 | -4
Cc1cccc(COCC(CC(C)C)N2CCN(C(=O)c3ccc(C(F)(F)F)cc3)CCC2=O)c1 (stereo not drawn) | -22 | -4 | 2 | -5 | 6 | -31
